Compound activity from PubChem.
The list is not random: actives were taken first. Their share in the collection is about 9.6%.
BaF3 tox: counter-screen for JAK2V617F inhibitors: parental Ba/F3 viability inhibitors | CellTiter-Glo ATP luminescence | AID 1486 | inhibition, % at 5.6 µM | 220,000 compounds, 1.1% hits;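 active means inhibition above a per-campaign cutoff, the mean inhibition of all tested compounds plus 3 SD, cut at about 27% in these data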
APP transl inh: APP translation inhibition | SH-SY5Y APP 5'UTR-luciferase reporter, luminescence | inhibition, % at 2 µM | 190,000 compounds, 0.82% hits | AID 1285;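 active means inhibition above a set limit, derived from the sample mean plus 3 SD, cut at about 45% in these data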
Ba/F3 V617F tox: loss of viability in JAK2V617F-driven Ba/F3 cells | Ba/F3 EpoR-JAK2V617F viability, ATP luminescence | inhibition, % at 5.6 µM | 220,000 compounds, 1.1% hits;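 active means inhibition above the campaign mean plus 3 SD over all tested compounds, cut at about 24% in these data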;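 further: cytokine-independent growth of Ba/F3 cells driven by EpoR plus mutant JAK2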
b-catenin transl: beta-catenin nuclear translocation modulation. HeLa beta-catenin nuclear translocation, immunofluorescence imaging. nuclear translocation activity, % at 5 µM. 190,000 compounds, 0.3% hits;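 active means nuclear translocation activity above 50% at 5 µM, with a well cell count of 50 or more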;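 further: per-cell ratio of nuclear to cytoplasmic median beta-catenin stain intensity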
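test system = HeLa cells, endogenous beta-catenin | dosing = single 5 µM dose plus 0.02–20 µM confirmation series | times = compound treatment 24 h, 37°C, 5% CO2 | technique = beta-catenin immunofluorescence imaging with DAPI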
L major viab: inhibitors of Leishmania major promastigote growth; 200,000 compounds, 9% hits; Leishmania major promastigotes, resazurin fluorescence viability; inhibition, % at 10 µM; in the data active means inhibition above about 50%;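 further: promastigotes grown with compound for 44 hours at 28 °C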
MT stabilize HCS: microtubule stabilization, imaging screen | HeLa tubulin immunostaining HCS, 24 h; share of cells brighter than vehicle mean+2SD | % tubulin-high responders, % at 10 µM | 200,000 compounds, 0.83% hits | AID 2205;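 active means plate Z-score above 3 for both tubulin-high and condensed-nucleus cell shares, with cell loss under 80%, at 10 µM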;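 further: anti alpha tubulin signal scored within the nucleus-defined area of each cell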
Large screens that a line does not name were inactive.

COc1ccc(N(C(=O)CCl)C(C(=O)NC2CCCCC2)c2cccnc2)cc1 (stereo not drawn)	L major viab 98
O=C(CSc1nc2ccccc2o1)N1CCN(S(=O)(=O)c2ccc3ccccc3c2)CC1	none
Cc1cc(C)c(S(=O)(=O)NCCc2ccccc2)c(C)c1	none
O=C(NC(Nc1nc2ccc([N+](=O)[O-])cc2s1)(C(F)(F)F)C(F)(F)F)c1cccnc1	none
COc1ccc(S(=O)(=O)NNC(=O)c2cc3ccccc3o2)cc1	none
O=C(O)COc1ccccc1C(Nc1ccccn1)c1cc(Cl)c2cccnc2c1O (stereo not drawn)	none
OCCC1CN(Cc2ccccc2O)CCN1CCc1ccccc1 (stereo not drawn)	none
COc1ccc(-c2cc3ccccc3n2CC(O)CN2CCC(C)CC2)cc1 (stereo not drawn)	L major viab 86.8
CCOC(=O)c1c(NC(=O)C2COc3ccccc3O2)sc2c1CCN(Cc1ccccc1)C2 (stereo not drawn)	L major viab 58
NC(=O)c1ccccc1N=Cc1ccccn1	none
COc1ccccc1/C=C(/C(=O)OCC(N)=O)c1ccccc1	L major viab 62 (no result: b-catenin transl)
C=CCn1c(=N)n(CC(=O)c2cccc([N+](=O)[O-])c2)c2ccccc21	none
CN1CCN(C(c2cccnc2)c2ccc3cccnc3c2O)CC1 (stereo not drawn)	none
Cc1ccc(NC(=S)NC(C)CCc2ccccc2)cc1C (stereo not drawn)	L major viab 90.3 (no result: b-catenin transl)
O=[N+]([O-])c1cccc(-c2noc(-c3cccs3)n2)c1	none (no result: APP transl inh, L major viab, MT stabilize HCS)
COc1ccc(C(=O)NCCc2nnc3ccc(SCC(=O)Nc4cc(C)on4)nn23)cc1	none
CN(CC(=O)Nc1cccc2ccccc12)C(=O)/C=C/c1cccs1	none
CCn1c(=O)n(CC)c2cc(S(=O)(=O)N3CCc4ccccc43)ccc21	L major viab 87
Cc1ccc(S(=O)(=O)N(CC(=O)N=Nc2c(O)[nH]c3ccccc23)c2ccc(C)c(C)c2)cc1	L major viab 96, MT stabilize HCS 20
Cc1ccccc1NC(=S)N(Cc1cccnc1)Cc1ccccc1Cl	L major viab 92
COc1cc(/C=N/NC(=O)c2nc(C)cc(C)n2)ccc1O	none
CCCCC(c1nnnn1CC1CCCO1)N1CCN(c2cccc(C)c2C)CC1 (stereo not drawn)	L major viab 55.9
CCOc1cccc(C(=O)Nc2ccc(N(CC)CC)cc2)c1	none
Cc1ccc(S(=O)(=O)N2CCN(S(=O)(=O)N(C)C)CC2)c(C)c1	none
O=C(COc1ccc2c(c1)CCC2)N1CCN(c2cccc(C(F)(F)F)c2)CC1	L major viab 65
Cc1cc(C)cc(NS(=O)(=O)c2ccc(NC(=S)NC(=O)c3ccc(Br)o3)cc2)c1	L major viab 95
COC(=O)c1ccc(NC(=O)CNc2ccccc2)cc1	L major viab 76
O=C(CN1CCCCCCC1)NC(=O)NC1CCCCC1	L major viab 58
CC(=O)NC(Cc1ccccc1F)C(=O)NC1CCN(c2ncccc2[N+](=O)[O-])CC1 (stereo not drawn)	none
C/C(=N\Nc1nc2ccccc2[nH]1)c1cc2ccccc2o1	L major viab 68
CN1c2ccccc2C(C)(C)C12CC(c1cccc(S(=O)(=O)N3CCCC3)c1)=NO2 (stereo not drawn)	L major viab 72.6
O=C1c2ccccc2C(O)(c2ncc[nH]2)N1CCc1ccccc1 (stereo not drawn)	L major viab 95
O=[N+]([O-])c1ccc(Sc2nnnn2-c2ccccc2)c(Cl)c1	L major viab 90 (no result: b-catenin transl)
COc1ccc(OC)c(S(=O)(=O)N2CCCc3ccccc32)c1	L major viab 100
Cc1ccc(Oc2ncc(CN3CCOCC3)s2)cc1	L major viab 77 (no result: b-catenin transl)
CN1CCN(NC(=O)c2ccc(Br)s2)CC1	none (no result: APP transl inh, L major viab, MT stabilize HCS)
CC(=O)c1cnc2c(-c3cccc(Br)c3)cnn2c1C	L major viab 87.8
Cc1cc(Cl)c(OCCCn2ccnc2)c(Br)c1	none
CCOC(=O)c1c(C)noc1-c1ccc(Br)o1	none (no result: APP transl inh, L major viab, MT stabilize HCS)
C/C(=N\OCC(=O)Nn1c(=O)[nH]c2ccccc2c1=O)c1cccs1	none
N#Cc1ccc(N/N=C/c2cn(-c3ccccc3)nc2-c2ccccc2)c([N+](=O)[O-])c1	APP transl inh 75 (no result: b-catenin transl)
O=C(CCN1CCc2ccccc2C(c2ccccc2)C1)c1ccc2c(c1)OCCO2 (stereo not drawn)	L major viab 100
CCOc1ccc(NC(=O)CC2C(=O)N(c3cccc(OC)c3)C(=O)N2C(C)C)cc1 (stereo not drawn)	none
CCOC(=O)c1cnc2c(N=Nc3cccc(Cl)c3)c(N)nn2c1N	none (no result: b-catenin transl)
C/C(=N\NC(=O)c1ccc(Cl)c(Cl)c1)c1ccc(Br)s1	APP transl inh 52
CCO/N=C(/C)c1c(O)c(C)c(-c2ccccc2)n(-c2ccccc2)c1=O	none
CCc1cc(C(=O)c2ccc(C)cc2)c(NC(=O)CCl)s1	L major viab 88
CN(C)CCCNC(NC(=O)/C=C/c1ccccc1)C(Cl)(Cl)Cl (stereo not drawn)	none (no result: APP transl inh, L major viab, MT stabilize HCS)
N/C(=N\OC(=O)CSc1ccccc1)c1cccc([N+](=O)[O-])c1	L major viab 81
CCOc1cc(CNC(C)C)c(Cl)cc1OCC(=O)NCCc1ccccc1	L major viab 99 (no result: b-catenin transl)
Cc1ccc(NC(=O)c2cccc(OCc3c(C)noc3C)c2)c(C)c1	none
O=C(O)c1ccc(-c2nc(-c3ccccc3)c(-c3ccccc3)[nH]2)cc1	L major viab 89 (no result: b-catenin transl)
C=CCOc1ccccc1CNCc1ccc(F)cc1	L major viab 56.5
CCN(c1ccccc1)S(=O)(=O)c1ccc(Cl)c(NC(=O)CSc2ncn[nH]2)c1	none
Cc1cc(O)c(C(C[N+](=O)[O-])c2ccc(Cl)cc2)c(=O)o1 (stereo not drawn)	none
Cc1ccc2oc(Nc3nc(-c4ccccc4)cc(=O)[nH]3)nc2c1	L major viab 98
COc1cccc(C2CC(c3ccc(NS(C)(=O)=O)cc3)=NN2C(=O)c2ccccc2)c1OC (stereo not drawn)	none
Cc1cc(-c2ccccc2)nc(Cl)c1C#N	L major viab 70
Nc1c2c(nc3sc4c(c13)CCCCC4)CCCCC2	L major viab 63
Cc1ccc(/C=N/Nc2nc(N3CCCCC3)nc(N3CCCCC3)n2)o1	none
Cc1oc(-c2cccs2)nc1CN1CCC(CO)(CCOc2ccccc2)CC1	L major viab 73.3
COc1ccc(NC(=S)Nc2ccccc2)cc1	none (no result: APP transl inh, L major viab, MT stabilize HCS)
CCN(CC)CCNC(=O)c1ccc(CS(=O)(=O)c2ccc(Br)cc2)o1	L major viab 78.5
COc1ccc(Cc2nnc(SCC(=O)N3CCCCC3)o2)cc1	none
